Measurements collected from several papers.
Protocols differ between the studies behind these lines.
Target: Activin receptor type-1 (ACVR1, Homo sapiens, UniProt Q04771)
One construct used (Q04771 1-509): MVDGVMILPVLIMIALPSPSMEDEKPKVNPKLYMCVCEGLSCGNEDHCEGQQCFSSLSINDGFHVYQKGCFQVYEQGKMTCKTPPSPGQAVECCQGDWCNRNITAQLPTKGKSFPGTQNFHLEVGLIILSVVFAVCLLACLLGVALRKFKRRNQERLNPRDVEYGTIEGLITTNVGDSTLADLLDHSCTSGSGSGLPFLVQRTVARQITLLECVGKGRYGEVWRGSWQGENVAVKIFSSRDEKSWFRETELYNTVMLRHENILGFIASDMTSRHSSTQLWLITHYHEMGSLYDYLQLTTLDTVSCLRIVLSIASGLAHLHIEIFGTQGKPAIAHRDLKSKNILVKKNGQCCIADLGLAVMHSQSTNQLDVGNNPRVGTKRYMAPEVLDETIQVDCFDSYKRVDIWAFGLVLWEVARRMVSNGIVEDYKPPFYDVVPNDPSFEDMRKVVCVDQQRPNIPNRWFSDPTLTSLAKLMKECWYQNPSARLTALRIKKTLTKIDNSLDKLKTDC

Compound | effect on | mode | method | tested at | measurement | result
CN1CC(Oc2cnc(C#N)cc2-c2ccn3nc(NC(=O)C4CC4)cc3c2)C1 | enzyme activity | inhibitor |  | 1 µM | inhibition | -8%
C#Cc1cccc(Nc2ncnc3cc(OCCOC)c(OCCOC)cc23)c1 | cell-free assay |  |  | 0.5 µM | remaining signal | 101%
CCN1CCC2(CC1)NC(=O)c1c(c3ccc(Cl)c(Cl)c3n1C)C2C#N (racemic) | thermal stability |  | DSF | 10 µM | ΔTm | -0.1 °C
CC(=O)C1=C(C)N(c2cccc(C(F)(F)F)c2)C(=O)N[C@@H]1c1ccc(C#N)nc1 | cell-free assay |  | competition with immobilised ligand | 1 µM | remaining binding | 74.5%
N#CC1c2c([nH]c3c(Cl)c(Cl)ccc23)C(=O)NC12CCCCC2 (racemic) | thermal stability |  | DSF | 10 µM | ΔTm | 0.1 °C
Cc1sc(C(=O)NC2COC2)cc1-n1cc(NC(=O)Nc2c(F)cccc2Cl)cn1 | enzyme activity | inhibitor |  | 10 µM | remaining activity | 108%
CC(C)(O)[C@H]1CC[C@H](Nc2ccc3ncc(-c4cccc(C(F)(F)F)c4)n3n2)CC1 | enzyme activity | inhibitor |  | 1 µM | remaining activity | 28.2%
CN([C@@H]1CCc2c(CC(=O)O)c3ccccc3n2C1)S(=O)(=O)c1ccc(F)cc1 | cell-free assay |  | competition with immobilised ligand | 1 µM | remaining binding | 100%
Cc1ccc(NC(=O)c2ccc(C)c(C(F)(F)F)c2)cc1C#Cc1nn(C2CCC(O)CC2)c2ncnc(N)c12 (stereo not drawn) | cell-free assay |  |  | 10 µM | remaining signal | 77%
CC1=C(C#N)C(c2ccc3c(c2)c(NC(=O)c2ccccc2C)nn3C)C(C#N)=C(C)N1 | cell-free assay |  | competition with immobilised ligand | 1 µM | remaining binding | 99%
CC(C)(C)c1nc(-c2cccc(NS(=O)(=O)c3c(F)cccc3F)c2F)c(-c2ccnc(N)n2)s1 | enzyme activity | inhibitor | radiometric | 1 µM | remaining activity | 47%
Nc1cnc(N2CCc3cc(S(=O)(=O)Nc4c(F)cc(Cl)cc4F)cc(N4CCCC4=O)c32)nc1 | cell-free assay |  | competition with immobilised ligand | 1 µM | remaining binding | 100%
O=C1Nc2ccc(Cl)cc2C1=Cc1cc(Cl)c(O)c(Cl)c1 | cell-free assay |  |  | 0.5 µM | remaining signal | 130%
Cn1cc(Cl)c2c(Oc3c(F)cc(Nc4cc(Cl)nc(N)n4)cc3F)ccnc21 | cell-free assay |  | competition with immobilised ligand | 0.1 µM | remaining binding | 85%
Oc1cccc(-c2nc(N3CCOCC3)c3oc4ncccc4c3n2)c1 | cell-free assay |  |  | 0.5 µM | remaining signal | 105%
Cn1c2c(c3ccc(Cl)c(Cl)c31)C(C#N)C1(CCCC1)NC2=O (stereo not drawn) | thermal stability |  | DSF | 10 µM | ΔTm | -0.2 °C
COc1cc(-c2cn(C3CCc4ccccc4N(CC(F)(F)F)C3=O)nn2)ccc1-n1ccc(C)n1 (stereo not drawn) | cell-free assay |  | competition with immobilised ligand | 1 µM | remaining binding | 100%
Cn1c2c(Cl)c(Cl)ccc2c2cc(N)[nH]c(=O)c21 | thermal stability |  | DSF | 10 µM | ΔTm | 3.2 °C
COc1cc(Cl)c(C(=O)N[C@@H](CN[C@H]2CC[C@@H](N)CC2)Cc2ccc(C#N)cc2)cc1-c1ccc(CN[C@H](C)c2ccc(C)cc2)o1 | enzyme activity | inhibitor |  | 1 µM | remaining activity | 89%
Cn1c2c(c3ccc(Cl)c(Cl)c31)C(C#N)C1(CCNCC1)NC2=O (racemic) | thermal stability |  | DSF | 10 µM | ΔTm | -0.1 °C
O=C1NC(=O)c2cc(Nc3ccc(F)cc3)c(Nc3ccc(F)cc3)cc21 | cell-free assay |  |  | 0.5 µM | remaining signal | 92.3%
